Molecules are shown by their SMILES. Calls of active or inactive are those of the source. The rule behind the calls is not given here.

In data set [1] the test system is L1210. Put plainly: Cytotoxicity against mouse L1210 cell line. The class given is cell-based. Details: Activity: concentration or dose not given beside the values. The conditions noted are these: for IC50: Mus musculus, L1210; for Activity: mouse, l1210. Put shortly:
(§1)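 Cells grown at 37 °C under 5% CO2 in medium with 2 mM L-glutamine, penicillin, streptomycin and 20% heat-inactivated horse serum. Drug in DMSO (0.5% final) added to exponentially growing cells seeded at 0.8 × 10^5 cells/mL. Coulter counting in quadruplicate at 48 h (L1210) or 96 h (HT-29). IC50 from probit of % growth inhibition versus log dose; four independent runs in triplicate.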

In the next data set the test system is HT-29. Put plainly: Cytotoxicity against human HT29 cell line. In kind it is cell-based. The procedure, abridged:
as §1

The test system of data set [2] is L1210. Put plainly: Cell cycle arrest in mouse L1210 cell line by accumulation at G2 phase at 1 uM after 24 hrs. In kind it is functional. The procedure, abridged:
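L1210 cells grown in RPMI 1640 with 2 mM L-glutamine, penicillin, streptomycin and 20% heat-inactivated horse serum at 37 °C, 5% CO2, then drug-exposed (methods 21 h; footnote 24 h). Ethanol (70%) fixed, then washed. Stained 30 min at room temperature in PBS with […] RNase and propidium iodide. Flow cytometry gives % cells in each cycle phase.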

The test system of data set [3] is L1210. Put plainly: Cell cycle arrest in mouse L1210 cell line by accumulation at G2/M phase at 5 uM after 24 hrs. The class given is functional. The procedure, abridged:
(§2)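 L1210 cells in RPMI 1640 with 2 mM L-glutamine, penicillin, streptomycin and 20% heat-inactivated horse serum, 5% CO2, 37 °C, exposed to several drug concentrations. Cells fixed in 70% ethanol, washed, stained 30 min at room temperature with propidium iodide plus RNAse in PBS, then flow cytometry. Read-out is percentage of cells in each cycle phase after 24 h exposure.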

Data set [4] concerns L1210. Put plainly: Cell cycle arrest in mouse L1210 cell line by accumulation at 8N phase at 5 uM after 24 hrs. The class given is functional. The procedure, abridged:
as §2

For data set [5], the system named is L1210. Put plainly: Cell cycle arrest in mouse L1210 cell line by accumulation at 8N phase at 20 uM after 24 hrs. The class given is functional. The procedure, abridged:
as §2

For the next data set, the species on record is Homo sapiens. Kind of data set: Inhibition of topoisomerase 2 assessed by DNA cleavage complex formation assay. The procedure, abridged: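 Cleavage complex formed on pYRG plasmid DNA by human topoisomerase II purified from placenta. Linear DNA product quantified by densitometry relative to ellipticine.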
The test system of data set [6] is L1210. Kind of data set: Cell cycle arrest in mouse L1210 cell line by accumulation at G2/M phase at 1 uM after 24 hrs. In kind it is functional. The procedure, abridged:
as §2

Data set [7] can be described thus: Effect on DNA sequence recognition assessed by DNase I footprinting assay. The class given is functional.

`Cc1c2ccncc2c(C)c2c1[nH]c1ccccc12` [ELLIPTECINE]: the half-maximal inhibitory concentration (IC50) with L1210 [1] worked out at 0.19 µM; in the data set on HT-29, 14.9 µM. This molecule also yielded an Activity with L1210 [2] of 50%.
Regarding `CCc1c2c(c(C)c3c1Oc1ccccc1O3)C(=O)OC2`, the IC50 in the data set with L1210 [1] and in the data set with HT-29 was greater than 10 µM throughout.
On to `Cc1c2c(c(C)c3cnccc13)Oc1ccccc1O2`, for which the values for the IC50 in the data set with L1210 [1] and with HT-29 were 1.2 µM and 22.1 µM, respectively.
On to `CC1OC(=O)C2=C1Oc1ccccc1O2` (stereo not drawn), for which the half-inhibitory concentration (IC50) in the data set on L1210 [1] and in the data set on HT-29 was greater than 10 µM throughout.
As to `CCCCCCc1c2c(c(CCCCCC)c3c1Oc1ccccc1O3)C(=O)OC2`, the IC50 with L1210 [1] and in the data set with HT-29 was greater than 10 µM each time.
In the case of `CCCCCCCc1c2c(c(C)c3c1Oc1ccccc1O3)C(=O)OC2`, the IC50 was greater than 10 µM in the data set on L1210 [1] and 21.8 µM in the data set with HT-29.
With `CCCCCCc1c2c(c(C)c3c1C(=O)OC3)Oc1ccccc1O2`, the Activity in the data set with L1210 [3] and in the data set with L1210 [4] was 86% each time. For the same molecule, the figures for the half-inhibitory concentration (IC50) in the data set on L1210 [1] and in the data set with HT-29 were 2 µM and 0.38 µM, respectively.
In the data set with L1210 [1], `CCCCCc1c2c(c(C)c3c1Oc1cc(OC)ccc1O3)C(=O)OC2` yielded an IC50 greater than 10 µM and an Activity of 70%. Further, in the data set with HT-29, the IC50 was greater than 10 µM.
As for `CNCCCCc1c2c(c(C)c3c1C(=O)OC3)Oc1ccccc1O2`, the Activity in the data set on L1210 [3] and with L1210 [4] was 86% in each case. The IC50 in the data set on L1210 [1] was 2.4 µM; in the data set on HT-29 it was 0.54 µM.
As to `CCCCCc1c2c(c(C)c3c1Oc1ccccc1O3)C(=O)OC2`, the Activity in the data set on L1210 [3] and in the data set on L1210 [4] was 35% in each case. For the same molecule, the 50% inhibitory concentration (IC50) was found to be 7.2 µM with L1210 [1] and 9.2 µM in the data set on HT-29.
`CCCCCCCCc1c2c(c(C)c3c1C(=O)OC3)Oc1ccccc1O2`: the IC50 in the data set on L1210 [1] and in the data set on HT-29 was greater than 10 µM each time.
As for `Cc1c2c(c(CCCCCC#N)c3c1C(=O)OC3)Oc1ccccc1O2`, the IC50 with L1210 [1] and in the data set on HT-29 was greater than 10 µM throughout.
As for `Cc1c2c(c(CCCCCC(=O)O)c3c1Oc1ccccc1O3)C(=O)OC2`, the IC50 in the data set on L1210 [1] and in the data set on HT-29 was greater than 10 µM in each case.
In the case of `CCCCCCCCc1c2c(c(C)c3c1Oc1ccccc1O3)C(=O)OC2`, the concentration for half-maximal inhibition (IC50) in the data set on L1210 [1] and with HT-29 was greater than 10 µM each time.
For `CCCc1c2c(c(C)c3c1Oc1ccccc1O3)C(=O)OC2`, the IC50 in the data set on L1210 [1] and with HT-29 was greater than 10 µM each time. In the data set on L1210 [1], the Activity is given as 115%.
As to `Cc1c2c(c(CCCCC(=O)O)c3c1Oc1ccccc1O3)C(=O)OC2`, the IC50 in the data set on L1210 [1] is 89 µM; in the data set with HT-29, greater than 10 µM.
In the data set on L1210 [1], `CCCCCc1c2c(c(C)c3c1C(=O)OC3)Oc1ccc(OC)cc1O2` registered a half-maximal inhibitory concentration (IC50) greater than 10 µM and an Activity of 78%. The molecule also showed an IC50 in the data set with HT-29 greater than 10 µM.
In the case of `CCc1c2c(c(C)c3c1C(=O)OC3)Oc1ccccc1O2`, the IC50 in the data set with L1210 [1] and with HT-29 was greater than 10 µM in each case.
As for `Cc1c2c(c(CC(C)CC(C)(C)C)c3c1C(=O)OC3)Oc1ccccc1O2` (stereo not drawn), the concentration for half-maximal inhibition (IC50) with L1210 [1] and in the data set with HT-29 was greater than 10 µM in each case. For the same molecule, the Activity with L1210 [1] came to 70%.
In the data set with L1210 [1], `CCCCCCc1c2c(c(C)c3c1Oc1ccccc1O3)C(=O)OC2` yielded a 50% inhibitory concentration (IC50) greater than 10 µM and an Activity of 118.3%. In addition, the 50% inhibitory concentration (IC50) with HT-29 worked out at 18.2 µM.
Regarding `CCCCCCCc1c2c(c(C)c3c1C(=O)OC3)Oc1ccccc1O2`, the IC50 with L1210 [1] stood at 3.9 µM; in the data set on HT-29, 1.9 µM. The molecule also registered an Activity in the data set with L1210 [5] of 70%.
On to `Cc1c2c(c(CCCCCC#N)c3c1Oc1ccccc1O3)C(=O)OC2`, for which the concentration for half-maximal inhibition (IC50) with L1210 [1] turned out to be 0.54 µM; with HT-29 it was 0.12 µM. Further, in the data set listed under Homo sapiens, the result was inactive. Also, the Activity in the data set with L1210 [4] is given as 88%.
In the data set on L1210 [1], `CCCc1c2c(c(C)c3c1C(=O)OC3)Oc1ccccc1O2` registered an IC50 greater than 10 µM and an Activity of 111%. In the data set with HT-29, the IC50 was greater than 10 µM.
On to `Cc1c2c(c(C)c3c1Oc1ccccc1O3)C(=O)OC2`, for which the IC50 in the data set on L1210 [1] and in the data set with HT-29 was greater than 100 µM in each case.
Consider `COc1cccc2c1C(=O)c1c(O)c3c(c(O)c1C2=O)C[C@@](O)(C(=O)CO)C[C@@H]3O[C@H]1C[C@H](N)[C@H](O)[C@H](C)O1` [DOXORUBICIN], for which the results for the IC50 in the data set with L1210 [1] and with HT-29 were 0.029 µM and 0.48 µM, respectively. Also, in the data set on L1210 [6], the Activity was 86%.
Take `Cc1c2c(c(CCCCC#N)c3c1Oc1ccccc1O3)C(=O)OC2`: the IC50 with L1210 [1] amounted to 77 µM; in the data set on HT-29, 24.1 µM.
The corresponding values for `Cc1c2c(c(CC(C)CC(C)(C)C)c3c1Oc1ccccc1O3)C(=O)OC2` (stereo not drawn) are 13.5 µM and greater than 10 µM.
The corresponding values for `CCCCc1c2c(c(C)c3c1Oc1ccccc1O3)C(=O)OC2` are greater than 100 µM and 17.7 µM.
The corresponding values for `CCCCCCc1c2c(c(C)c3c1C(=O)SC3)Oc1ccccc1O2` are 19 µM and 34.5 µM.
Consider `CCCCCc1c2c(c(C)c3c1C(=O)OC3)Oc1ccccc1O2`, for which the Activity with L1210 [3] and in the data set on L1210 [4] was 80% in each case. The IC50 is 1.8 µM in the data set on L1210 [1] and 0.12 µM with HT-29. The result (in the data set listed under Homo sapiens; in data set [7]) was inactive.
For `Cc1c2c(c(CCCCCN)c3c1Oc1ccccc1O3)C(=O)OC2`, the IC50 in the data set with L1210 [1] came to 12.8 µM; in the data set on HT-29, 5.7 µM.

By IC50 is commonly meant the midpoint of a concentration-inhibition curve.

The values above are taken from ChEMBL document CHEMBL1139834, “Synthesis and structure-activity relationships of new benzodioxinic lactones as potential anticancer drugs” (J Med Chem, 2007).
